For assay [1], the system named is SK-LU-1. Kind of assay: Cytotoxicity against human SK-LU-1 cells after 48 hrs by SRB assay. Format: functional, cell-based. To be noted: SK-LU-1, 48 h. The gist of the method: (§1)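 SRB protein-staining assay: 5–10 × 10^3 cells/well in RPMI-1640/10% FCS, allowed 24 h to attach, then 48 h with compound dissolved from DMSO stock; TCA fixation, 0.4% SRB staining, Tris-solubilized dye read at 515 nm. IC50 from dose-response curve by non-linear regression; mean ± SD of three independent experiments.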

Another assay relates to PC-3. Kind of assay: Cytotoxicity against human PC3 cells at 50 uM after 48 hrs by SRB assay. Format: functional. To be noted: PC-3, 48 h. The gist of the method: (§2)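 Cells in RPMI-1640 with 10% FCS at 37 °C, 5% CO2; 5–10 × 10^3 cells/well seeded 24 h, then exposed 48 h to 50 μM compound (DMSO stock; 5-fluorouracil at same concentration as positive control). TCA-fixed at 4 °C 1 h, stained with 0.4% SRB, dye solubilized in 10 mM Tris base, OD 515 nm; % growth inhibition, mean of three experiments in triplicate.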
Background: The SRB assay estimates cell density from bound dye.

Another assay relates to U-251. Kind of assay: Cytotoxicity against human U251 cells at 50 uM after 48 hrs by SRB assay. The format is functional. To be noted: U-251, 48 h. The procedure, abridged: as §2
The subject of assay [2] is MCF7. The assay is described as follows: Cytotoxicity against human MCF7 cells at 50 uM after 48 hrs by SRB assay. As to conditions: MCF7, 48 h. The format is functional. The procedure, abridged: as §2
Assay [3] has as its system MCF7. Kind of assay: Cytotoxicity against human MCF7 cells after 48 hrs by SRB assay. The format is functional, cell-based. To be noted: MCF7, 48 h. The procedure, abridged: as §1
The next assay relates to K562. The assay is described as follows: Cytotoxicity against human K562 cells at 50 uM after 48 hrs by SRB assay. Format: functional. As to conditions: for inhibition at 50 µM: K562, 48 h. The procedure, abridged:
as §2

In assay [4] the test system is SK-LU-1. The assay is described as follows: Cytotoxicity against human SK-LU-1 cells at 50 uM after 48 hrs by SRB assay. Format: functional. As to conditions: SK-LU-1, 48 h. The procedure, abridged: as §2
Another assay relates to HCT-15. The assay is described as follows: Cytotoxicity against human HCT15 cells at 50 uM after 48 hrs by SRB assay. The format is functional. As to conditions: for inhibition at 50 µM: HCT-15, 48 h. The gist of the method:
as §2

The test system of assay [5] is SK-LU-1. The assay is described as follows: Cell cycle arrest in human SK-LU-1 cells assessed as accumulation at S phase after 24 hrs by flow cytometry. Format: functional. In general terms: Flow cytometry measures light scatter and fluorescence of single cells or particles in a stream.
Assay [6] deals with MCF7. The assay is described as follows: Cell cycle arrest in human MCF7 cells assessed as accumulation at S phase after 24 hrs by flow cytometry. Format: functional.
Assay [7] deals with MCF7. The assay is described as follows: Cell cycle arrest in human MCF7 cells assessed as accumulation at G2/M phase after 24 hrs by flow cytometry. The format is functional.
Assay [8] relates to SK-LU-1. Kind of assay: Cell cycle arrest in human SK-LU-1 cells assessed as accumulation at G1 phase after 24 hrs by flow cytometry. Format: functional.
The test system of assay [9] is SK-LU-1. Kind of assay: Cell cycle arrest in human SK-LU-1 cells assessed as accumulation at G2/M phase after 24 hrs by flow cytometry. The format is functional.
Assay [10] deals with MCF7. Kind of assay: Cell cycle arrest in human MCF7 cells assessed as accumulation at G1 phase after 24 hrs by flow cytometry. The format is functional.
Assay [11] concerns the target Cyclin-dependent kinase 1/cyclin B1 (Homo sapiens) (UniProt P06493+P14635). As to conditions: at 7 µM.
Assay [12] relates to SK-LU-1. Kind of assay: Induction of apoptosis in human SK-LU-1 cells assessed as necrotic cells after 48 hrs using annexin-V-FITC/propidium iodide staining by flow cytometry. Format: functional, cell-based. The gist of the method:
(§3)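 2.5 × 10^5 cells per well attached 24 h, then treated 48 h with compound or DMSO vehicle at the highest concentration used. Adherent plus floating cells washed in PBS, resuspended in annexin-binding buffer, stained with annexin V-FITC and propidium iodide 10 min in the dark at room temperature; 10,000 events analysed by flow cytometry, quadrants scoring apoptotic versus late apoptotic/necrotic cells.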

The test system of assay [13] is SK-LU-1. The assay is described as follows: Induction of apoptosis in human SK-LU-1 cells assessed as apoptotic cells after 48 hrs using annexin-V-FITC/propidium iodide staining by flow cytometry. Format: functional, cell-based. The procedure, abridged: as §3

IC50, inhibition and Activity data for 14 molecules are collected here from ChEMBL document CHEMBL1153702, “Synthesis and cytotoxic activity of 2-methylimidazo[1,2-a]pyridine- and quinoline-substituted 2-aminopyrimidine derivatives” (Eur J Med Chem, 2010).

Active and inactive are the calls of the source. The rule behind the calls is not given here.

Cyclin-dependent kinase 1/cyclin B1 (Homo sapiens), sequence (P06493 whole entry, looked up): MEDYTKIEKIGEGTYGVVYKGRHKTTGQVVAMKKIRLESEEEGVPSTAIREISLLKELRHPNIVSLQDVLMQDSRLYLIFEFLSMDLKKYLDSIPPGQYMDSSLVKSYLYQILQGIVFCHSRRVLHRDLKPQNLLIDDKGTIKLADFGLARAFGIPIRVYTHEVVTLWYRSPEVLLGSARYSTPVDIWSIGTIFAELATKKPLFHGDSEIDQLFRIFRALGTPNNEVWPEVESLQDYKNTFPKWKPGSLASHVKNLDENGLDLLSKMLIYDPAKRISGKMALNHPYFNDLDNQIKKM
Cyclin-dependent kinase 1/cyclin B1 (Homo sapiens), sequence (P14635 whole entry, looked up): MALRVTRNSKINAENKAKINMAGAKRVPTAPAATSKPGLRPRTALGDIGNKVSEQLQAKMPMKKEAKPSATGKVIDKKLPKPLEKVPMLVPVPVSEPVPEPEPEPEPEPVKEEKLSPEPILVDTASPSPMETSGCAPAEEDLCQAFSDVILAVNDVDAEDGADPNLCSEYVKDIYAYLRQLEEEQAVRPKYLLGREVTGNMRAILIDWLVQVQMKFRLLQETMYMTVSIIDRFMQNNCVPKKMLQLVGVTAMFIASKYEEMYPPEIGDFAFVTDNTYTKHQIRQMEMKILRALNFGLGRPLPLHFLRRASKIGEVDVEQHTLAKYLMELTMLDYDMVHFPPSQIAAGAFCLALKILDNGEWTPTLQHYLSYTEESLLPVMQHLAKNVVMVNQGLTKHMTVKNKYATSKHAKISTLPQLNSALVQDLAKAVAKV

Take `Nc1nccc(-c2c(C(F)(F)F)nc3ccccn23)n1`: the results for the IC50 in the assay with SK-LU-1 [1] and in the assay with MCF7 [3] were 56500 nM and 53700 nM, respectively. Also, the inhibition (as a rule, the relative decrease from the control value, in per cent) at 50 µM in the assay on PC-3 worked out at 74%; in the assay with U-251 it was 92.2%; in the assay on MCF7 [2] it was 100%; with K562, 56.3%; in the assay on SK-LU-1 [4], 71%.
In the case of `O=c1[nH]cc(F)c(=O)[nH]1` [FLUOROURACIL], the inhibition at 50 µM in the assay with PC-3 is 45.4%; in the assay with U-251 it was 64.2%; in the assay with HCT-15 it was 71.3%; in the assay with MCF7 [2] it was 65.1%; with K562 it was 73.7%; in the assay with SK-LU-1 [4], 70.5%.
As for `Cn1cnc2c(NCc3ccccc3)nc(NCCO)nc21` [OLOMOUCINE], the Activity was found to be 19.7% in the assay on SK-LU-1 [5]; 15.1% in the assay on MCF7 [6]; 23.2% in the assay on MCF7 [7]; 44.2% in the assay with SK-LU-1 [8]; 31.8% in the assay with SK-LU-1 [9]; 60.6% with MCF7 [10].
As for `Cc1nc2ccccn2c1-c1ccnc(Nc2ccc(C(F)(F)F)cc2)n1`, the values for the IC50 in the assay on SK-LU-1 [1] and with MCF7 [3] were 34 nM and 66 nM, respectively. Also, the inhibition at 50 µM came out at 64.5% in the assay on PC-3; 85.6% in the assay on U-251; 88.6% with HCT-15; 83.4% in the assay on MCF7 [2]; 84.8% in the assay on K562; 100% with SK-LU-1 [4]. In assay [11], this molecule displayed an inhibition of 60%.
With `Cc1ccc(Nc2nccc(-c3cnc4ccccc4c3)n2)cc1`, the inhibition at 50 µM in the assay with PC-3 is 59.5%; in the assay with U-251 it was 87.7%; with HCT-15, 30.3%; with MCF7 [2] it was 100%; in the assay with SK-LU-1 [4], 46.3%. Moreover, the inhibition in assay [11] was determined as 73%. Further, in the assay with MCF7 [3], the IC50 (in general, the concentration that inhibits the measured activity by half) was 50000 nM. The inhibition result in the assay on K562 was “inactive”.
As for `FC(F)(F)c1ccc(Nc2nccc(-c3cnc4ccccc4c3)n2)cc1`, the inhibition at 50 µM came out at 22.9% in the assay on PC-3; 49.8% in the assay with U-251; 24% in the assay with HCT-15; 80.9% in the assay with MCF7 [2]; 35.4% in the assay on SK-LU-1 [4]. In addition, the IC50 in the assay with MCF7 [3] was above 50000 nM. The inhibition entry in the assay on K562 was “inactive”.
As to `FC(F)(F)c1ccc(Nc2nccc(-c3c(C(F)(F)F)nc4ccccn34)n2)cc1`, the values for the IC50 in the assay on SK-LU-1 [1] and in the assay with MCF7 [3] were 745 nM and 290 nM, respectively. Also, the inhibition at 50 µM amounted to 92% in the assay with PC-3; 100% in the assay on U-251; 94.4% with HCT-15; 100% in the assay with MCF7 [2]; 94.2% in the assay on K562; 95% in the assay on SK-LU-1 [4].
`FC(F)(F)c1ccc(Nc2nccc(-c3ccnc4ccccc34)n2)cc1`: the IC50 in the assay with SK-LU-1 [1] came to 1720 nM; with MCF7 [3] it was 1650 nM. Also, the inhibition at 50 µM in the assay on PC-3 stood at 87.3%; in the assay on U-251, 91.8%; in the assay on HCT-15 it was 100%; with MCF7 [2], 100%; in the assay with SK-LU-1 [4], 100%. Further, in the assay on K562, the inhibition entry is “inactive”.
Turning to `Nc1nccc(-c2ccnc3ccccc23)n1`, the IC50 was above 50000 nM in the assay with SK-LU-1 [1] and 40200 nM in the assay with MCF7 [3]. In addition, the inhibition at 50 µM was 77.4% in the assay with PC-3; 100% in the assay with U-251; 100% with MCF7 [2]; 9.4% in the assay with K562; 78.2% in the assay with SK-LU-1 [4]. The inhibition entry with HCT-15 was “inactive”.
With `Nc1nccc(-c2cnc3ccccc3c2)n1`, the half-inhibitory concentration (IC50) with SK-LU-1 [1] and in the assay on MCF7 [3] was above 50000 nM each time. Further, the inhibition at 50 µM was 31.9% with PC-3, 38.5% in the assay with U-251, 100% in the assay on MCF7 [2] and 59.3% in the assay with SK-LU-1 [4]. The inhibition result in the assay on HCT-15 and in the assay on K562 was “inactive” throughout.
Regarding `Cc1ccc(Nc2nccc(-c3ccnc4ccccc34)n2)cc1`, the figures for the IC50 in the assay with SK-LU-1 [1] and with MCF7 [3] were 1400 nM and 600 nM, respectively. Besides, the inhibition at 50 µM was 100% in the assay with PC-3; 100% with U-251; 100% in the assay with HCT-15; 100% with MCF7 [2]; 50.9% with K562; 100% in the assay with SK-LU-1 [4]. The Activity with SK-LU-1 [5] is listed as 22%; in the assay with MCF7 [6], 15.1%; with MCF7 [7], 64.7%; with SK-LU-1 [8], 8.1%; in the assay on SK-LU-1 [9], 74%; in the assay on MCF7 [10] it was 18.7%. For the same molecule, in the assay with SK-LU-1 [12], the outcome was inactive. Besides, the inhibition in assay [11] was 75%. For the same molecule, the result with SK-LU-1 [13] was Active.
Regarding `Cc1ccc(Nc2nccc(-c3c(C(F)(F)F)nc4ccccn34)n2)cc1`, the IC50 in the assay with SK-LU-1 [1] stood at 175 nM; with MCF7 [3] it was 44 nM. For the same molecule, the inhibition at 50 µM with PC-3, with U-251, with HCT-15, with MCF7 [2], in the assay on K562 and with SK-LU-1 [4] was 100% each time. In addition, in the assay on SK-LU-1 [12], the outcome was inactive. Also, the result with SK-LU-1 [13] was Active.
For the molecule `Cc1ccc(Nc2nccc(-c3c(C)nc4ccccn34)n2)cc1`, the figures for the IC50 in the assay with SK-LU-1 [1] and in the assay with MCF7 [3] were 19.7 nM and 59 nM, respectively. Also, the inhibition at 50 µM is 94.2% with PC-3; 100% with U-251; 95.2% with HCT-15; 88.5% in the assay on MCF7 [2]; 89.4% in the assay on K562; 100% in the assay with SK-LU-1 [4]. The Activity in the assay on SK-LU-1 [5] was 20.9%; in the assay with MCF7 [6] it was 25.3%; in the assay with MCF7 [7] it was 14.7%; with SK-LU-1 [8] it was 4.7%; in the assay on SK-LU-1 [9], 77.5%; in the assay on MCF7 [10], 60.8%. Also, the result with SK-LU-1 [12] was inactive. The same molecule returned an inhibition in [11] of 59%. In addition, the outcome in the assay with SK-LU-1 [13] was Active.
Consider `Cc1nc2ccccn2c1-c1ccnc(Nc2ccc(C=O)s2)n1`, for which the IC50 in the assay with SK-LU-1 [1] worked out at 1540 nM; in the assay on MCF7 [3], 4270 nM. Also, the inhibition at 50 µM in the assay with PC-3 was 49.5%; in the assay on U-251, 57.8%; in the assay with HCT-15, 85.4%; with MCF7 [2], 75.9%; with K562, 88.1%; with SK-LU-1 [4], 100%. In addition, the Activity turned out to be 13.9% in the assay with SK-LU-1 [5]; 15.7% in the assay with MCF7 [6]; 22.2% in the assay with MCF7 [7]; 42.5% in the assay with SK-LU-1 [8]; 48% in the assay on SK-LU-1 [9]; 54.5% with MCF7 [10]. The outcome in the assay with SK-LU-1 [12] was inactive. The molecule further yielded an inhibition in [11] of 52%. Also, the outcome in the assay with SK-LU-1 [13] was Active.
